Substitutions are numbered along the chain they refer to.
How the values were obtained:
Conditions in all cases: stereoisomer not certain
UniProt Q7TR71 = biological target: T1, UniProt Q7TR71
T1 sequence (whole entry): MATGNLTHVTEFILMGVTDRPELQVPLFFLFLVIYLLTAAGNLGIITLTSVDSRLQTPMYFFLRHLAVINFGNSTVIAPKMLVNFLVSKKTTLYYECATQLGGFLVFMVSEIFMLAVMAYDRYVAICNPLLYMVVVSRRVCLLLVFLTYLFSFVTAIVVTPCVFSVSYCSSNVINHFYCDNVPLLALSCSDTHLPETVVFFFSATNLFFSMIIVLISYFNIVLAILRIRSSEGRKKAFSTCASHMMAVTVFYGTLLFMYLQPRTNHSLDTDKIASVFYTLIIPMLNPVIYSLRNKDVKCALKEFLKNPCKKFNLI
How it was run: (§1)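 Transient luciferase assays in mammalian cell lines were common, though methods varied by source. The values come from published papers and their supplementary material, with extra details from the original authors when needed. Responsive refers to a measured signal the original authors judged statistically different from baseline, and non-responsive (inactive) to the remainder.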

UniProt Q7TR75 = biological target: UniProt Q7TR75
How it was run: as §1

UniProt Q7TRA1 = biological target: T2, UniProt Q7TRA1
T2 sequence (whole entry): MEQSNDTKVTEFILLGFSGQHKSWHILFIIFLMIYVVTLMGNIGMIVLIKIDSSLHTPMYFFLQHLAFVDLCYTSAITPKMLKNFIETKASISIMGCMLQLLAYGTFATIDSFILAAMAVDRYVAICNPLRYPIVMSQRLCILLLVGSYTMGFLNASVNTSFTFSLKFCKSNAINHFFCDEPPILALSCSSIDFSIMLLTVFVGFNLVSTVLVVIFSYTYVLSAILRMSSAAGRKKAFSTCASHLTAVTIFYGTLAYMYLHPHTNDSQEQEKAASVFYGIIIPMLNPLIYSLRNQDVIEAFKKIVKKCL
How it was run: as §1

UniProt Q7TRA2 = biological target: T3, UniProt Q7TRA2
T3 sequence (whole entry): T2 sequence (whole entry) with S18A, I86T, I94F, M95I, S112C, V208L, T219I, V221I, V305A
How it was run: as §1

UniProt Q7TRA3 = biological target: T4, UniProt Q7TRA3
T4 sequence (whole entry): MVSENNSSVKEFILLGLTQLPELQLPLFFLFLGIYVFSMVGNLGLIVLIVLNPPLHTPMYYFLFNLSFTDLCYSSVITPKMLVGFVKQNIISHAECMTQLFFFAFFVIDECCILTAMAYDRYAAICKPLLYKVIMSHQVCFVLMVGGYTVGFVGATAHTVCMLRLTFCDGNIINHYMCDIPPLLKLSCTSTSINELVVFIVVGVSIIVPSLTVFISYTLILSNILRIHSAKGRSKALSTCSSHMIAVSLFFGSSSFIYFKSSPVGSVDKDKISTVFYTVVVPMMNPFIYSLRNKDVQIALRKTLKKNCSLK
How it was run: as §1

UniProt Q7TRB8 = biological target: UniProt Q7TRB8
How it was run: as §1

UniProt Q7TRE4 = biological target: T5, UniProt Q7TRE4
T5 sequence (whole entry): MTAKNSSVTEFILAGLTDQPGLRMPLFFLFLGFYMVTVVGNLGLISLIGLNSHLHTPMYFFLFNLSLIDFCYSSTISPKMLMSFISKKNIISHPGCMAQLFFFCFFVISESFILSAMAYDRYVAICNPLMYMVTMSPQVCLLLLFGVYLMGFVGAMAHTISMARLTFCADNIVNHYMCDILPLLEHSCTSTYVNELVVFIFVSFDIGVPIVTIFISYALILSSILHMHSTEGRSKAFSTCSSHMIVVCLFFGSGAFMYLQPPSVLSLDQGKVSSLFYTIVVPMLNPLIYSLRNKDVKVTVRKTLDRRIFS
How it was run: as §1

UniProt Q7TRW1 = biological target: T6, UniProt Q7TRW1
T6 sequence (whole entry): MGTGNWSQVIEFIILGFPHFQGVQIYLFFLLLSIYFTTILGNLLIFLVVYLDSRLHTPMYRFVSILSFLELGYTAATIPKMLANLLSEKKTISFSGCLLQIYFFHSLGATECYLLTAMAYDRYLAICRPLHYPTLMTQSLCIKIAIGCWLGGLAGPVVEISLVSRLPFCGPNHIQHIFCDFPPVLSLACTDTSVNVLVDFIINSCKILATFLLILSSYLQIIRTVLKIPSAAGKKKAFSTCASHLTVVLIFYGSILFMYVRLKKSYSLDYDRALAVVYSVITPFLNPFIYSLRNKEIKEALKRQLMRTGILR
How it was run: as §1

UniProt Q7TS17 = biological target: UniProt Q7TS17
How it was run: as §1

UniProt Q7TS37 = biological target: UniProt Q7TS37
How it was run: as §1

UniProt Q7TS40 = biological target: UniProt Q7TS40
How it was run: as §1

UniProt Q8VEU7 = biological target: T7, UniProt Q8VEU7
T7 sequence (whole entry): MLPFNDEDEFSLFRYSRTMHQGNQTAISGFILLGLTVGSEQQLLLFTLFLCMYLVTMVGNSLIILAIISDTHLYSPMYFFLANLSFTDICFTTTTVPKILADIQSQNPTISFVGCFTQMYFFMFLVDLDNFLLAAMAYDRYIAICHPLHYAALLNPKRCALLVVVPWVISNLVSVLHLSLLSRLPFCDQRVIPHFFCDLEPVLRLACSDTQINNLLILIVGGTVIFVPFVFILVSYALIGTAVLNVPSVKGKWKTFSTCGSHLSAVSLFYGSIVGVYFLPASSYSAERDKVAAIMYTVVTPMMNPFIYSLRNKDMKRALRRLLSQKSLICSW
How it was run: as §1

UniProt Q8VF05 = biological target: T8, UniProt Q8VF05
T8 sequence (whole entry): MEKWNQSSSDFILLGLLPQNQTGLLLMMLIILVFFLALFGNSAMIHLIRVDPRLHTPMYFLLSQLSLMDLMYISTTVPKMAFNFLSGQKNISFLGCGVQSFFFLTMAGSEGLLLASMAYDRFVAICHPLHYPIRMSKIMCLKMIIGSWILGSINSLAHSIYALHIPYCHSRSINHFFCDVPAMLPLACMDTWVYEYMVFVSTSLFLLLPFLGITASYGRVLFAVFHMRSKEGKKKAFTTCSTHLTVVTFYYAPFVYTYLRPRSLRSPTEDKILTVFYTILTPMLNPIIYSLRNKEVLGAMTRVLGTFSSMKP
How it was run: as §1

UniProt Q7TR79 = biological target: T9, UniProt Q7TR79
T9 sequence (whole entry): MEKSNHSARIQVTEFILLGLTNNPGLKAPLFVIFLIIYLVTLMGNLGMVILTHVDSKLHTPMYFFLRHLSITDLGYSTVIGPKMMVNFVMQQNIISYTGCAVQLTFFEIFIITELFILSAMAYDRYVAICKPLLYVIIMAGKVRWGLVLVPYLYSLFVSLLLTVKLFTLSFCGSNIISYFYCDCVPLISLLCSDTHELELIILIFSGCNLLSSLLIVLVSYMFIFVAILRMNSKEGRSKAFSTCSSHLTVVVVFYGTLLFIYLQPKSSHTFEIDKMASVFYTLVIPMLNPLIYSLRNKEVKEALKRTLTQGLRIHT
How it was run: as §1

UniProt Q7TRX0 = biological target: T10, UniProt Q7TRX0
T10 sequence (whole entry): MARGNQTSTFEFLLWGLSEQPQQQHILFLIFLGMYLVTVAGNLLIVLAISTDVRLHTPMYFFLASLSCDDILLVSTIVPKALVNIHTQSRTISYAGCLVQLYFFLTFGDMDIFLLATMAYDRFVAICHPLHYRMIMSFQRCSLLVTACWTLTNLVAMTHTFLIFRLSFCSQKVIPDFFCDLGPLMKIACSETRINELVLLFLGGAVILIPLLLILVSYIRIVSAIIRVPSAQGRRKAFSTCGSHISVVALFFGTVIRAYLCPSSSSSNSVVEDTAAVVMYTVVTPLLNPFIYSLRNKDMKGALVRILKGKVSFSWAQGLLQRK
How it was run: as §1

UniProt Q7TRN9 = biological target: T11, UniProt Q7TRN9
T11 sequence (whole entry): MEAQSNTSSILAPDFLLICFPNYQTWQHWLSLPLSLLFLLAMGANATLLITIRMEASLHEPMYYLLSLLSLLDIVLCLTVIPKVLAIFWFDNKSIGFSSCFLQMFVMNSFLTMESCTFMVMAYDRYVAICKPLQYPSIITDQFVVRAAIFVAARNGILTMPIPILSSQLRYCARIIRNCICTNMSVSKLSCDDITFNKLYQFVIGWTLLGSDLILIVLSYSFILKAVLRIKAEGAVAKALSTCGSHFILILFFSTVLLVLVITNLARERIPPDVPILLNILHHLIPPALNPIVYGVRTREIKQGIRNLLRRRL
How it was run: as §1

UniProt Q7TRR8 = biological target: T12, UniProt Q7TRR8
T12 sequence (whole entry): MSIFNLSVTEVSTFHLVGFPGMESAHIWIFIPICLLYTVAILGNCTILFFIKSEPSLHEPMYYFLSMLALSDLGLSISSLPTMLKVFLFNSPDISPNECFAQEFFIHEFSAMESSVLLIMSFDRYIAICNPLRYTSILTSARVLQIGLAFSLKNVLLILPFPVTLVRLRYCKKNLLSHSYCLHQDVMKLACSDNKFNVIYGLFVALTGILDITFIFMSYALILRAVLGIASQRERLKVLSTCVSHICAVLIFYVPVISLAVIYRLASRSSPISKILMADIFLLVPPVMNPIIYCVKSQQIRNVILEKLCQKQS
How it was run: as §1

UniProt Q7TRX1 = biological target: UniProt Q7TRX1
How it was run: as §1

UniProt Q7TRM0 = biological target: T13, UniProt Q7TRM0
T13 sequence (whole entry): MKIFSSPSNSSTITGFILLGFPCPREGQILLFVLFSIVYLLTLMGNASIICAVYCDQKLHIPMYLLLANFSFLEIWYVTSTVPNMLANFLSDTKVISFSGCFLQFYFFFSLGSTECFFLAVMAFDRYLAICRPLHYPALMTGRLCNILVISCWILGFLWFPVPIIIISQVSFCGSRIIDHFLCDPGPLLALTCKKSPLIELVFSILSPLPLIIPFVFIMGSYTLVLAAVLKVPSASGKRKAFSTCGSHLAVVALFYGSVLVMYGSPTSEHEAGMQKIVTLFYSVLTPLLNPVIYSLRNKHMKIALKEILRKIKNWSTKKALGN
How it was run: as §1

Measured: odorant receptor agonist call

Chain of UniProt Q7TR75 (Q7TR75 as listed by the source): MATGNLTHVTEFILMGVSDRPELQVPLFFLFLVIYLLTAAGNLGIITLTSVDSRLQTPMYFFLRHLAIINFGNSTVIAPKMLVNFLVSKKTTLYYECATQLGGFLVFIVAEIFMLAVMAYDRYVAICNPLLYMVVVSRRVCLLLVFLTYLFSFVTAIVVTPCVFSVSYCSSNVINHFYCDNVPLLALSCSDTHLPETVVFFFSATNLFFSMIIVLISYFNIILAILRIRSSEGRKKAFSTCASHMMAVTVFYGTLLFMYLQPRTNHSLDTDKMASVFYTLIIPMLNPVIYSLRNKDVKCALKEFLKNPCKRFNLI
Chain of UniProt Q7TRB8 (Q7TRB8 as listed by the source): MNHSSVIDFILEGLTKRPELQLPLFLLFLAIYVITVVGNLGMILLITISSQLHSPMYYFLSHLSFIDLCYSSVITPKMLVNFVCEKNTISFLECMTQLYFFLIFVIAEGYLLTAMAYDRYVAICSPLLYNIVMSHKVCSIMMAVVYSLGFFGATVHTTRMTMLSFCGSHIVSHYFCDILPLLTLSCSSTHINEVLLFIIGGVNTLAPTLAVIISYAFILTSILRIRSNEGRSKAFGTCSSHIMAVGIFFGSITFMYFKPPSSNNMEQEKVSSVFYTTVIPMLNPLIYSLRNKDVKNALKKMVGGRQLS
Chain of UniProt Q7TS40 (Q7TS40 as listed by the source): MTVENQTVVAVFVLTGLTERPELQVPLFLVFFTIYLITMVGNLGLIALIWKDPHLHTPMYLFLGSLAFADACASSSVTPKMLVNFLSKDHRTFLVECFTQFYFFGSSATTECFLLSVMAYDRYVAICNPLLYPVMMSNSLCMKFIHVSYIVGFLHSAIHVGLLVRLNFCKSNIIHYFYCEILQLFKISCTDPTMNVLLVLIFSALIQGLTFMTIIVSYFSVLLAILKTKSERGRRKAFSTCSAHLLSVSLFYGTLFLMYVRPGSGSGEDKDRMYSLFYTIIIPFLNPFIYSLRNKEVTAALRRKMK
Chain of UniProt Q7TS17 (Q7TS17 as listed by the source): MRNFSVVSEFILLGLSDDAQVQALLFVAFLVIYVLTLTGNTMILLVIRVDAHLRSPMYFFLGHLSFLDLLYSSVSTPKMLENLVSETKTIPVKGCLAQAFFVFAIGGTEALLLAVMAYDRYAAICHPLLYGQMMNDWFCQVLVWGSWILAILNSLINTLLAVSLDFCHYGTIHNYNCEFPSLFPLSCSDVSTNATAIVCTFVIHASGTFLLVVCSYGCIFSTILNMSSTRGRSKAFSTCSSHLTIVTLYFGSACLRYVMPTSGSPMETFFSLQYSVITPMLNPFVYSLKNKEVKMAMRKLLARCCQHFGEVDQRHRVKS
Chain of UniProt Q7TS37 (Q7TS37 as listed by the source): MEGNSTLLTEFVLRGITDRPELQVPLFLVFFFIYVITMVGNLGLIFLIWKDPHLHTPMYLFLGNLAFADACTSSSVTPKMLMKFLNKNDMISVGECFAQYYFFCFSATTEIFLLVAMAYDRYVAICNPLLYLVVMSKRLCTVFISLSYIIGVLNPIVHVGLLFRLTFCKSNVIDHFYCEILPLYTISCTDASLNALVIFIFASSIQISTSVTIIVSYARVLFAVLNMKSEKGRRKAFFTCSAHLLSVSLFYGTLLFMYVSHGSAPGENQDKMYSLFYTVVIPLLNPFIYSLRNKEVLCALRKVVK
Chain of UniProt Q7TRX1 (Q7TRX1 as listed by the source): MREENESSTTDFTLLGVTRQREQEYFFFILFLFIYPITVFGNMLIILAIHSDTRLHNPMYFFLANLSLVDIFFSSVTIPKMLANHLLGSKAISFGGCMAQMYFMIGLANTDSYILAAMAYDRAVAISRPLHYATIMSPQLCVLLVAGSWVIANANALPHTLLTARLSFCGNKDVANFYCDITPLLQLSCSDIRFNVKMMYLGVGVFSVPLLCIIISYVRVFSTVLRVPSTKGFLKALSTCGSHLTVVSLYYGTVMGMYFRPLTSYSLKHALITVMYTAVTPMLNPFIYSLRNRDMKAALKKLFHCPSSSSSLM

O=c1ccc2ccccc2o1
inactive: UniProt Q7TRA1 | UniProt Q7TRA2 | UniProt Q7TRW1 | UniProt Q7TS40 | UniProt Q8VEU7 | UniProt Q8VF05
active: UniProt Q7TR71 | UniProt Q7TR75 | UniProt Q7TRA3 | UniProt Q7TRB8 | UniProt Q7TRE4 | UniProt Q7TS17 | UniProt Q7TS37

O=C1CCOc2ccccc21
active: UniProt Q7TR71 | UniProt Q7TR75 | UniProt Q7TRA3 | UniProt Q7TS17 | UniProt Q7TS37 | UniProt Q8VF05
not listed: UniProt Q7TRN9 | UniProt Q7TRR8 | UniProt Q7TRX1 | UniProt Q7TRM0
inactive: all other assays above

CCC(=O)C(=O)CC
inactive: UniProt Q7TR71 | UniProt Q7TR79 | UniProt Q7TRA3 | UniProt Q7TRE4 | UniProt Q7TRW1 | UniProt Q7TRX0 | UniProt Q8VEU7
active: UniProt Q8VF05

C=C(C)C1CCC(C)C(=O)C1 (stereo unspecified)
active: UniProt Q8VF05
inactive: UniProt Q7TR71 | UniProt Q7TR79 | UniProt Q7TRA3 | UniProt Q7TRE4 | UniProt Q7TRW1 | UniProt Q7TRX0 | UniProt Q8VEU7

CCCCCCCO
active: UniProt Q8VF05
inactive: UniProt Q7TR71 | UniProt Q7TR79 | UniProt Q7TRA3 | UniProt Q7TRE4 | UniProt Q7TRN9 | UniProt Q7TRR8 | UniProt Q7TRW1 | UniProt Q7TRX0 | UniProt Q8VEU7

CCCCCCCC(C)=O
inactive: UniProt Q7TR71 | UniProt Q7TR79 | UniProt Q7TRA3 | UniProt Q7TRE4 | UniProt Q7TRW1 | UniProt Q7TRX0 | UniProt Q8VEU7 | UniProt Q8VF05

CC(C)=CCCC(C)CCO (stereo unspecified)
active: UniProt Q7TRX1
inactive: UniProt Q7TR71 | UniProt Q7TR79 | UniProt Q7TRA3 | UniProt Q7TRE4 | UniProt Q7TRW1 | UniProt Q7TRX0 | UniProt Q8VEU7 | UniProt Q8VF05

CCCCCCCCCCO
inactive: UniProt Q7TR71 | UniProt Q7TR79 | UniProt Q7TRA3 | UniProt Q7TRE4 | UniProt Q7TRW1 | UniProt Q7TRX0 | UniProt Q8VEU7 | UniProt Q8VF05

CCCCC(=O)O
not listed: UniProt Q7TR75 | UniProt Q7TRA1 | UniProt Q7TRA2 | UniProt Q7TRB8 | UniProt Q7TS17 | UniProt Q7TS37 | UniProt Q7TS40 | UniProt Q7TRX1
inactive: all other assays above

CCc1ncc(C)nc1CC
inactive: UniProt Q7TR79 | UniProt Q7TRX0

CCC=CCCC=CC=O
inactive: UniProt Q7TR79 | UniProt Q7TRX0

CCC(C(=O)O)c1ccccc1 (stereo unspecified)
inactive: UniProt Q7TR71 | UniProt Q7TRA3 | UniProt Q7TRE4 | UniProt Q7TRW1 | UniProt Q8VEU7 | UniProt Q8VF05

CCCCCCCC(=O)[O-].[H+]
active: UniProt Q7TRN9
inactive: UniProt Q7TR71 | UniProt Q7TRA3 | UniProt Q7TRE4 | UniProt Q7TRM0 | UniProt Q7TRR8 | UniProt Q7TRW1 | UniProt Q8VEU7 | UniProt Q8VF05

C=CC(=C)CCC=C(C)C
inactive: UniProt Q7TR79 | UniProt Q7TRX0

— the M2OR odorant receptor database
